Measured values: ChEMBL document CHEMBL2440072, “Identification, biological characterization and pharmacophoric analysis of a new potent and selective NK1 receptor antagonist clinical candidate” (Bioorg Med Chem, 2013)

Experiments:
Substance-P receptor [1] = molecular target: T1, Substance-P receptor (Homo sapiens, UniProt P25103); assay: Antagonist activity at NK1 receptor (unknown origin)
Substance-P receptor [2] = molecular target: T1, Substance-P receptor; assay: Displacement of [3H]SP from human recombinant NK1 receptor expressed in CHO cells after 40 mins by scintillation counting analysis; format: cell-based
In short: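 Membranes from hNK1-CHO cells (8 µg protein) with [3H]-SP 0.5 nM in HEPES pH 7.4, 3 mM MnCl2, 0.02% BSA. Compound 1 pM–1 µM final, 40 min at room temperature. Nonspecific binding with 1 µM SP. Filtration through PEI-soaked GF/B filters, scintillation counting. IC50 fitted with slope fixed at unity, converted to Ki by Cheng-Prusoff; duplicates.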

[3] = Ratio of drug uptake in brain to plasma in rat at 1 mg/kg, iv after 5 mins; format: ADME, organism-based; set-up: dose 1 mg/kg, route intravenous; conditions: read-out: BPR
In short: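 Rat brain and plasma levels measured 5 min after 1 mg/kg i.v. dose; brain/plasma ratio calculated.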

[4] = Oral bioavailability in dog at 1 mg/kg; format: ADME, organism-based, Canis lupus familiaris; conditions: in vivo
In short: (§1)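 Rat and dog pharmacokinetics derived from plasma concentrations after 0.5 mg/kg i.v. and 1 mg/kg oral dosing.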

[5] = Oral bioavailability in rat at 1 mg/kg; format: ADME, organism-based; conditions: in vivo; in short: as §1
[6] = Half life in dog at 0.5 mg/kg, iv and 1 mg/kg, po; format: ADME, organism-based, Canis lupus familiaris; conditions: in vivo; in short: as §1
[7] = Half life in rat at 0.5 mg/kg, iv and 1 mg/kg, po; format: ADME, organism-based; conditions: in vivo; in short: as §1
[8] = Volume of distribution at steady state in dog at 0.5 mg/kg, iv and 1 mg/kg, po; format: ADME, organism-based, Canis lupus familiaris; conditions: in vivo, read-out: Vdss; in short: as §1
[9] = Volume of distribution at steady state in rat at 0.5 mg/kg, iv and 1 mg/kg, po; format: ADME, organism-based; conditions: in vivo, read-out: Vdss; in short: as §1
[10] = Plasma clearance in dog at 0.5 mg/kg, iv and 1 mg/kg, po; format: ADME, organism-based, Canis lupus familiaris; in short: as §1
[11] = Plasma clearance in rat at 0.5 mg/kg, iv and 1 mg/kg, po; format: ADME, organism-based; in short: as §1
Substance-P receptor [12] = molecular target: T1, Substance-P receptor; conditions: CHO
[13] = molecular target: Platelet-activating factor receptor (Homo sapiens, UniProt P25105); assay: Inhibition of platelet activating factor receptor (unknown origin)
Sequence of Platelet-activating factor receptor (P25105 whole entry): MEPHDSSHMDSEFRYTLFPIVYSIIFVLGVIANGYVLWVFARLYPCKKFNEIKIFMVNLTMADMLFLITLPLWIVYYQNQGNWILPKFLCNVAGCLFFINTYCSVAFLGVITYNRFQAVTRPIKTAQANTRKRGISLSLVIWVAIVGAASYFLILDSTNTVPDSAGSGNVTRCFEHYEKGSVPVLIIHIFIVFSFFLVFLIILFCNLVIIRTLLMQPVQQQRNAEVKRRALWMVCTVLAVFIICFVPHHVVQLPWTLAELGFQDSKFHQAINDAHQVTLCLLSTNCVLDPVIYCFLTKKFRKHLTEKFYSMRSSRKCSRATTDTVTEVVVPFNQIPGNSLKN

[14] = Inhibition of sigma2 receptor (unknown origin); set-up: species or system Homo sapiens
[15] = molecular target: Sigma non-opioid intracellular receptor 1 (Homo sapiens, UniProt Q99720); assay: Inhibition of sigma1 receptor (unknown origin)
Sequence of Sigma non-opioid intracellular receptor 1 (Q99720 whole entry): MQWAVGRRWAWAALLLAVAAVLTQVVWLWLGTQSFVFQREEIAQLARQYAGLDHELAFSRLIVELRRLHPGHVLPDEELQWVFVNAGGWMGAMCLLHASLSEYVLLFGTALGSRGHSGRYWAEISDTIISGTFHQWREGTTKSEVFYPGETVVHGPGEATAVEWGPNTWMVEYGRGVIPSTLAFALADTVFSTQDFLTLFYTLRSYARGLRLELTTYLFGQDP

[16] = Inhibition of sodium channel site2 (unknown origin); set-up: species or system Homo sapiens
Meriones unguiculatus [17] = assay: Ex vivo NK1 receptor occupancy in Mongolian gerbil striatum assessed as inhibition of [3H]-GR205171 binding at 1 mg/kg, po by autoradiography; format: functional
In short: (§2)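 Gerbils dosed orally (0.1–1 mg/kg) 1 h before, killed after social interaction testing. Unwashed 12 µm coronal sections incubated 10 min with 0.3 nM [3H]-GR205171; nonspecific binding with 100 nM GR205171. Imaging-plate exposure 10 days. Occupancy = 100% minus specific binding ratio treated/vehicle in striatum; 3 animals per group.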

Meriones unguiculatus [18] = assay: Ex vivo NK1 receptor occupancy in Mongolian gerbil striatum assessed as inhibition of [3H]-GR205171 binding at 0.3 mg/kg, po by autoradiography; format: functional; in short: as §2
Meriones unguiculatus [19] = assay: Ex vivo NK1 receptor occupancy in Mongolian gerbil striatum assessed as inhibition of [3H]-GR205171 binding at 0.1 mg/kg, po by autoradiography; format: functional; in short: as §2
Meriones unguiculatus [20] = assay: Toxicity in Mongolian gerbil assessed as locomotor activity at 0.1 to 1 mg/kg, po after 1 hr; format: organism-based; set-up: dose 0.1-1 mg/kg, route oral; conditions: in vivo
Meriones unguiculatus [21] = assay: Antidepressant activity in Mongolian gerbil assessed as increase in social interaction time at 1 mg/kg, po after 1 hr (reference value: 21.2 +/- 2.9 secs); format: functional
Meriones unguiculatus [22] = assay: Antidepressant activity in po dosed Mongolian gerbil assessed as increase in social interaction time after 1 hr; format: functional, organism-based
Meriones unguiculatus [23] = assay: Antidepressant activity in Mongolian gerbil assessed as increase in social interaction time at 0.3 mg/kg, po after 1 hr (reference value: 21.2 +/- 2.9 secs); format: functional
Meriones unguiculatus [24] = assay: Antidepressant activity in Mongolian gerbil assessed as increase in social interaction time at 0.1 mg/kg, po after 1 hr (reference value: 21.2 +/- 2.9 secs); format: functional
Callithrix jacchus [25] = assay: Anxiolytic activity in marmoset human threat test model assessed as reduction in number of postures at 3 mg/kg, po preincubated for 1 hr followed by compound wash out for 3 days relative to vehicle-treated control; format: functional; set-up: scale not given: the % may be the effect or the level left
In short: (§3)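 Marmosets, both sexes, >2 years, 300–500 g, preselected for ≥10 postures in 2 min. Oral dosing 0.3–10 mg/kg (1 ml/kg) in 0.5% methocel with 1% DMSO, 1 h before a human-observer threat test. Blind random crossover, ≥3 day washout, 4–7 animals. Postures counted; paired t-test against matched vehicle.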

Callithrix jacchus [26] = assay: Anxiolytic activity in marmoset human threat test model assessed as reduction in number of postures at 1 mg/kg, po preincubated for 1 hr followed by compound wash out for 3 days relative to vehicle-treated control; format: functional; set-up: scale not given: the % may be the effect or the level left; in short: as §3
Callithrix jacchus [27] = assay: Anxiolytic activity in marmoset human threat test model assessed as reduction in number of postures at 0.3 mg/kg, po preincubated for 1 hr followed by compound wash out for 3 days relative to vehicle-treated control; format: functional; set-up: scale not given: the % may be the effect or the level left; in short: as §3
Callithrix jacchus [28] = assay: Anxiolytic activity in po dosed marmoset human threat test model assessed as reduction in number of postures preincubated for 1 hr followed by compound wash out for 3 days; format: functional, organism-based; in short: as §3
Meriones unguiculatus [29] = assay: Inhibition of GR73632-induced tapping behavior in po dosed Mongolian gerbil foot tapping model administered 1 to 24 hrs prior to GR73632 challenge; format: functional, organism-based
In short: (§4)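 Male gerbils (50–70 g) dosed orally (10 ml/kg) in 0.5% methocel with 5% DMSO, 1, 4, 8 or 24 h before icv GR73632 (3 pmol/5 µl) given under brief isoflurane. Hind foot tapping timed for 3 min; ≥7 animals per treatment.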

Meriones unguiculatus [30] = assay: Inhibition of GR73632-induced tapping behavior in sc dosed Mongolian gerbil foot tapping model administered 1 hr prior to GR73632 challenge; format: functional; conditions: read-out: ID50
Meriones unguiculatus [31] = assay: Inhibition of GR73632-induced tapping behavior in po dosed Mongolian gerbil foot tapping model administered 24 hrs prior to GR73632 challenge; format: functional; conditions: read-out: ID50 (the source's name); in short: as §4
Meriones unguiculatus [32] = assay: Inhibition of GR73632-induced tapping behavior in po dosed Mongolian gerbil foot tapping model administered 8 hrs prior to GR73632 challenge; format: functional; conditions: read-out: ID50 (the source's name); in short: as §4
Meriones unguiculatus [33] = assay: Inhibition of GR73632-induced tapping behavior in po dosed Mongolian gerbil foot tapping model administered 4 hrs prior to GR73632 challenge; format: functional; conditions: read-out: ID50 (the source's name); in short: as §4
Meriones unguiculatus [34] = assay: Inhibition of GR73632-induced tapping behavior in po dosed Mongolian gerbil foot tapping model administered 1 hr prior to GR73632 challenge; format: functional; conditions: read-out: ID50 (the source's name); in short: as §4
[35] = Ratio of drug uptake in brain to plasma in Mongolian gerbil at 1 mg/kg, po; format: ADME, organism-based, Meriones unguiculatus; set-up: dose 1 mg/kg, route oral
In short: (§5)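 Gerbils given 1 mg/kg orally; total brain concentration and brain/plasma ratio determined.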

[36] = Drug uptake in Mongolian gerbil brain at 1 mg/kg, po; format: ADME, organism-based, Meriones unguiculatus; set-up: dose 1 mg/kg, route oral; conditions: in vivo; in short: as §5
[37] = Displacement of [3H]GR205171 from marmoset cerebral striatum NK1 receptor after 60 mins by scintillation counting analysis; set-up: species or system Callithrix jacchus
In short: (§6)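 Brain membranes used: gerbil cortex/striatum (0.055 mg protein) or marmoset striatum (0.080 mg). Radioligand [3H]-GR205171 0.2 nM, compound 1 pM–1 µM final, in HEPES pH 7.4, MnCl2, BSA plus protease inhibitors. Incubation 60 min at room temperature; nonspecific binding with 1 µM GR205171. Filtration on GF/C, scintillation counting; LIGAND fit, duplicates.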

Substance-P receptor [38] = molecular target: Substance-P receptor (Meriones unguiculatus, UniProt Q5DUB1); assay: Displacement of [3H]GR205171 from Mongolian gerbil brain NK1 receptor after 60 mins by scintillation counting analysis; in short: as §6
Sequence of Substance-P receptor (Meriones unguiculatus, UniProt Q5DUB1) (Q5DUB1 whole entry): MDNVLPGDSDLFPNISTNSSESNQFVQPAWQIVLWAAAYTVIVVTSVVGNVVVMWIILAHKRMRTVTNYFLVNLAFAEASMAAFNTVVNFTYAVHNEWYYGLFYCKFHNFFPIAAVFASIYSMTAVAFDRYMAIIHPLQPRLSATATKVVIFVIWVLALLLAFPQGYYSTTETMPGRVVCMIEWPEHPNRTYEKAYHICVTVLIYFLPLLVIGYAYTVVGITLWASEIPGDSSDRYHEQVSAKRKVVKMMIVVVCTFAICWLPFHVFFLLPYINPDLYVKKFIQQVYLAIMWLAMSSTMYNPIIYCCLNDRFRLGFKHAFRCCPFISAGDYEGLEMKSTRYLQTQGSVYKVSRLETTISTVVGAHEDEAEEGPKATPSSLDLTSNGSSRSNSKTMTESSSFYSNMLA

Callithrix jacchus [39] = assay: Anxiolytic activity in marmoset human threat test model assessed as reduction in number of postures at 10 mg/kg, po preincubated for 1 hr followed by compound wash out for 3 days relative to vehicle-treated control; format: functional; set-up: scale not given: the % may be the effect or the level left; in short: as §3

T1 sequence (P25103 whole entry): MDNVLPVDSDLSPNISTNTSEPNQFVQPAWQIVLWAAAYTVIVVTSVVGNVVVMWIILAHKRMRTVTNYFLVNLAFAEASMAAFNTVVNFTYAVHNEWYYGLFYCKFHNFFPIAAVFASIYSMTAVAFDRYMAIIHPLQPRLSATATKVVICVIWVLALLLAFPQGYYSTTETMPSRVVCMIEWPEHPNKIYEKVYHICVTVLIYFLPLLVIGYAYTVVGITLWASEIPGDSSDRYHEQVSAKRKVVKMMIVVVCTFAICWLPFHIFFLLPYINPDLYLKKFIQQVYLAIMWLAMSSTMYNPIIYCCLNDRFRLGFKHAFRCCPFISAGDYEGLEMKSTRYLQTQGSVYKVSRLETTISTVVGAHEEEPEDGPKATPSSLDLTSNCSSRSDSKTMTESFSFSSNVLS

`COc1ccccc1CN1CN2CCCC1C2c1ccccc1` (configuration not stated) gave an IC50 (Substance-P receptor [1]) of 0.61 nM.
`Cc1cc(F)ccc1[C@H]1C[C@H](N2CCN3C(=O)CC[C@@H]3C2)CCN1C(=O)N(C)[C@H](C)c1cc(C(F)(F)F)cc(C(F)(F)F)c1` gave a Ki (Substance-P receptor [2]) of 0.138 nM.
`Cc1cc(F)ccc1[C@H]1C[C@@H](N2CCN3C(=O)CC[C@@H]3C2)CCN1C(=O)N(C)[C@H](C)c1cc(C(F)(F)F)cc(C(F)(F)F)c1` gave a Ki (Substance-P receptor [2]) of 0.2 nM.
For `Cc1cc(F)ccc1[C@H]1C[C@H](N2CCN3C(=O)CC[C@H]3C2)CCN1C(=O)N(C)[C@H](C)c1cc(C(F)(F)F)cc(C(F)(F)F)c1`, the Kp at 5 min [3] was 0.9, the bioavailability [4] was 28% and the bioavailability [5] was 19%. The half-life [6] was 5.1 h, the half-life [7] was 2.8 h and the Vd [8] was 2 L/kg. It also gave a Vd [9] of 3.4 L/kg, a clearance [10] of 11 mL/min/kg and a clearance [11] of 25 mL/min/kg. It also gave a Ki (Substance-P receptor [2]) of 0.0646 nM and a pKb (Substance-P receptor [12]) of 10.5.
Compound `COc1ccc(-n2cnnn2)cc1CN[C@H]1CCCN[C@H]1c1ccccc1` has an IC50 (Substance-P receptor [1]) of 0.04 nM.
In the case of `CC(=O)N1CCN([C@H]2CCN(C(=O)N(C)[C@H](C)c3cc(C(F)(F)F)cc(C(F)(F)F)c3)[C@@H](c3ccc(F)cc3C)C2)CC1` [CASOPITANT], the bioavailability [4] is reported as 34%, the Vd [9] is reported as 3.2 L/kg and the clearance [11] is reported as 37 mL/min/kg.
`Cc1ccccc1-c1cc(N2CCN(C)CC2)ncc1N(C)C(=O)C(C)(C)c1cc(C(F)(F)F)cc(C(F)(F)F)c1` [NETUPITANT] showed an IC50 (Substance-P receptor [1]) of 0.95 nM.
For `Cc1cc(F)ccc1[C@H]1C[C@@H](N2CCN3C(=O)CC[C@H]3C2)CCN1C(=O)N(C)[C@H](C)c1cc(C(F)(F)F)cc(C(F)(F)F)c1` [ORVEPITANT], the Ki [13] was 2270 nM, the Ki [14] was 3260 nM and the Ki [15] was 940 nM. The Ki [16] was 4540 nM, the Occ (Meriones unguiculatus [17]) was 95.2% and the Occ (Meriones unguiculatus [18]) was 74.6%. For the same compound, the Occ (Meriones unguiculatus [19]) was 47.8%, the Activity (Meriones unguiculatus [20]) was “Non-toxic” and the Time (Meriones unguiculatus [21]) was 33.1 s. For the same compound, the Activity (Meriones unguiculatus [22]) was “Dose-dependent effect”, the Time (Meriones unguiculatus [23]) was 27.3 s and the Time (Meriones unguiculatus [24]) was 22.1 s. It also gave an Activity (Callithrix jacchus [25]) of 36.6%, an Activity (Callithrix jacchus [26]) of 34.9% and an Activity (Callithrix jacchus [27]) of 11.8%. The Activity (Callithrix jacchus [28]) was “Dose-dependent effect”, the Activity (Meriones unguiculatus [29]) was “Dose-dependent effect” and the ED50 (Meriones unguiculatus [30]) was 0.07 mg/kg. The ED50 (Meriones unguiculatus [31]) was 3.36 mg/kg, the ED50 (Meriones unguiculatus [32]) was 0.09 mg/kg and the ED50 (Meriones unguiculatus [33]) was 0.09 mg/kg. The ED50 (Meriones unguiculatus [34]) was 0.11 mg/kg, the Kp [35] was 1.2 and the Drug uptake [36] was 91 ng/g. It also gave a pKi [37] of 10.4, a Ki (Substance-P receptor [38]) of 0.0316 nM and a Kp at 5 min [3] of 1.2. For the same compound, the bioavailability [4] was 55%, the bioavailability [5] was 17% and the half-life [6] was 6.1 h. It also gave a half-life [7] of 2.3 h, a Vd [8] of 2 L/kg and a Vd [9] of 3.7 L/kg. The clearance [10] was 6 mL/min/kg, the clearance [11] was 29 mL/min/kg and the Ki (Substance-P receptor [2]) was 0.0631 nM. The Activity (Callithrix jacchus [39]) was 46.4% and the pKb (Substance-P receptor [12]) was 10.3.
